Data published in ChEMBL document CHEMBL1141286, “Benzochromenones from the marine crinoid Comantheria rotula inhibit hypoxia-inducible factor-1 (HIF-1) in cell-based reporter assays and differentially suppress the growth of certain tumor cell lines” (J Nat Prod, 2007).
Active and inactive are the calls of the source. The calls are words filed in the database; no cut-off is given here.

Legend:
A498 = test: Growth inhibition of human A498 cells; assay type: functional
HOP-62 = test: Growth inhibition of human HOP62 cells; assay type: functional
NCI-H522 = test: Growth inhibition of human NCI-H522 cells; assay type: functional
PC-3 = test: Growth inhibition of human PC3 cells; assay type: functional
COLO 205 = test: Growth inhibition of human COLO205 cells; assay type: functional
SF-295 = test: Growth inhibition of human SF295 cells; assay type: functional
T47D [1] = test: Growth inhibition of human T47D cells; assay type: functional
DU-145 = test: Growth inhibition of human DU145 cells; assay type: functional
T47D [2] = test: Inhibition of 1,10-phenanthroline-induced VEGF protein secretion in human T47D cells at 10 uM after 16 hrs by ELISA; assay type: functional, cell-based
Method in brief: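 T47D cells stimulated with 1,10-phenanthroline, compound at 10 μM; secreted VEGF in conditioned media by ELISA, normalized to cell-lysate protein.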

M14 = test: Growth inhibition of human M14 cells; assay type: functional
SN12C = test: Growth inhibition of human SN12C cells; assay type: functional
ACHN = test: Growth inhibition of human ACHN cells; assay type: functional
KM12 = test: Growth inhibition of human KM12 cells; assay type: functional
NCI-H226 = test: Growth inhibition of human NCI-H226 cells; assay type: functional
Hs-578T = test: Growth inhibition of human HS578T cells; assay type: functional
SR = test: Growth inhibition of human SR cells; assay type: functional
MDA-MB-231 = test: Growth inhibition of human MDA-MB-231 cells; assay type: functional
[3] = molecular target: Hypoxia inducible factors; HIF-1-alpha, HIF-2-alpha (Homo sapiens, UniProt Q16665+Q99814); test: Inhibition of HIF1 activation in human T47D cells by TK-luciferase assay; assay type: cell-based
Method in brief: (§1)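 HIF-1 reporter (pHRE-TK-Luc) assays in transfected PC-3 or T47D cells; HIF-1 induced by hypoxia or by the hypoxia mimetic 1,10-phenanthroline (10 μM); compounds at half-log concentrations; luciferase activity measured; IC50 from experiments in triplicate.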

BT-549 = test: Growth inhibition of human BT549 cells; assay type: functional
UO-31 = test: Growth inhibition of human UO31 cells; assay type: functional
786-0 = test: Growth inhibition of human 786-0 cells; assay type: functional
Malme-3M = test: Growth inhibition of human MALME-3M cells; assay type: functional
UACC-257 = test: Growth inhibition of human UACC257 cells; assay type: functional
HCC 2998 = test: Growth inhibition of human HCC2998 cells; assay type: functional
SK-OV-3 = test: Growth inhibition of human SK-OV3 cells; assay type: functional
SK-MEL-5 = test: Growth inhibition of human SK-MEL5 cells; assay type: functional
SNB-75 = test: Growth inhibition of human SNB75 cells; assay type: functional
HT-29 = test: Growth inhibition of human HT29 cells; assay type: functional
HCT-15 = test: Growth inhibition of human HCT15 cells; assay type: functional
CAKI-1 = test: Growth inhibition of human CAKI1 cells; assay type: functional
SNB-19 = test: Growth inhibition of human SNB19 cells; assay type: functional
K562 = test: Growth inhibition of human K562 cells; assay type: functional
MCF7 = test: Growth inhibition of human MCF7 cells; assay type: functional
HCT-116 = test: Growth inhibition of human HCT116 cells; assay type: functional
SK-MEL-28 = test: Growth inhibition of human SK-MEL28 cells; assay type: functional
[4] = Inhibition of 1,10-phenanthroline-induced HIF1 activation in T47D cells by TK-luciferase assay; assay type: cell-based; details: Homo sapiens; method in brief: as §1
RXF 393 = test: Growth inhibition of human RXF393 cells; assay type: functional
NCI-H322M = test: Growth inhibition of human NCI-H322M cells; assay type: functional
SK-MEL-2 = test: Growth inhibition of human SK-MEL2 cells; assay type: functional
EKVX = test: Growth inhibition of human EKVX cells; assay type: functional
[5] = Inhibition of HIF1 activation in PC3 cells by TK-luciferase assay; assay type: cell-based; details: Homo sapiens, PC-3; method in brief: as §1
[6] = read-out: Log LC50 (the source's name) (converted)

## COc1cc(O)cc2cc3oc(C)cc(=O)c3c(OC)c12 [COMANTHERIN]
A498
  GI50: > 100 µM
  LC50: > 100 µM
A498; read-out: Log TGI (converted)
  TGI: > 100 µM
HOP-62
  GI50: > 100 µM
HOP-62; [6]
  CC50: > 100 µM
HOP-62; read-out: Log TGI (converted)
  TGI: > 100 µM
NCI-H522
  GI50: > 100 µM
NCI-H522; [6]
  CC50: > 100 µM
NCI-H522; read-out: Log TGI (converted)
  TGI: > 100 µM
PC-3
  GI50: 85.1 µM
  LC50: > 100 µM
PC-3; read-out: Log TGI (converted)
  TGI: > 100 µM
COLO 205
  GI50: > 100 µM
COLO 205; [6]
  CC50: > 100 µM
COLO 205; read-out: Log TGI (converted)
  TGI: > 100 µM
SF-295
  GI50: > 100 µM
  LC50: > 100 µM
SF-295; read-out: Log TGI (converted)
  TGI: > 100 µM
T47D [1]
  GI50: 81.3 µM
  LC50: > 100 µM
T47D [1]; read-out: Log TGI (converted)
  TGI: > 100 µM
DU-145
  GI50: > 100 µM
DU-145; [6]
  CC50: > 100 µM
DU-145; read-out: Log TGI (converted)
  TGI: > 100 µM
T47D [2]
  Activity: inactive
M14
  GI50: > 100 µM
  LC50 (50% lethal concentration): > 100 µM
M14; read-out: Log TGI (converted)
  TGI: > 100 µM
SN12C
  GI50: > 100 µM
  LC50: > 100 µM
SN12C; read-out: Log TGI (converted)
  TGI: > 100 µM
ACHN
  GI50: > 100 µM
ACHN; [6]
  CC50: > 100 µM
ACHN; read-out: Log TGI (converted)
  TGI: > 100 µM
KM12
  GI50: > 100 µM
KM12; [6]
  CC50: > 100 µM
KM12; read-out: Log TGI (converted)
  TGI: > 100 µM
NCI-H226
  GI50: > 100 µM
NCI-H226; [6]
  CC50: > 100 µM
NCI-H226; read-out: Log TGI (converted)
  TGI: > 100 µM
Hs-578T
  GI50: 21.9 µM
  LC50: > 100 µM
Hs-578T; read-out: Log TGI (converted)
  TGI: > 100 µM
SR
  GI50: 97.7 µM
SR; [6]
  CC50: > 100 µM
SR; read-out: Log TGI (converted)
  TGI: > 100 µM
MDA-MB-231
  GI50: > 100 µM
  LC50: > 100 µM
MDA-MB-231; read-out: Log TGI (converted)
  TGI: > 100 µM
[3]
  IC50: 2.9 µM
BT-549
  GI50: 74.1 µM
  LC50: > 100 µM
BT-549; read-out: Log TGI (converted)
  TGI: > 100 µM
UO-31
  GI50: > 100 µM
  LC50: > 100 µM
UO-31; read-out: Log TGI (converted)
  TGI: > 100 µM
786-0
  GI50: > 100 µM
  LC50: > 100 µM
786-0; read-out: Log TGI (converted)
  TGI: > 100 µM
Malme-3M
  GI50: > 100 µM
Malme-3M; [6]
  CC50: > 100 µM
Malme-3M; read-out: Log TGI (converted)
  TGI: > 100 µM
UACC-257
  GI50: > 100 µM
  LC50: > 100 µM
UACC-257; read-out: Log TGI (converted)
  TGI: > 100 µM
HCC 2998
  GI50: > 100 µM
HCC 2998; [6]
  CC50: > 100 µM
HCC 2998; read-out: Log TGI (converted)
  TGI: > 100 µM
SK-OV-3
  GI50: > 100 µM
  LC50: > 100 µM
SK-OV-3; read-out: Log TGI (converted)
  TGI: > 100 µM
SK-MEL-5
  GI50: > 100 µM
  LC50: > 100 µM
SK-MEL-5; read-out: Log TGI (converted)
  TGI: > 100 µM
SNB-75
  GI50: > 100 µM
  LC50: > 100 µM
SNB-75; read-out: Log TGI (converted)
  TGI: > 100 µM
HT-29
  GI50: > 100 µM
HT-29; [6]
  CC50: > 100 µM
HT-29; read-out: Log TGI (converted)
  TGI: > 100 µM
HCT-15
  GI50: > 100 µM
HCT-15; [6]
  CC50: > 100 µM
HCT-15; read-out: Log TGI (converted)
  TGI: > 100 µM
CAKI-1
  GI50: > 100 µM
  LC50: > 100 µM
CAKI-1; read-out: Log TGI (converted)
  TGI: > 100 µM
SNB-19
  GI50: > 100 µM
  LC50: > 100 µM
SNB-19; read-out: Log TGI (converted)
  TGI: > 100 µM
K562
  GI50: 47.9 µM
K562; [6]
  CC50: > 100 µM
K562; read-out: Log TGI (converted)
  TGI: > 100 µM
MCF7
  GI50: > 100 µM
  LC50: > 100 µM
MCF7; read-out: Log TGI (converted)
  TGI: > 100 µM
HCT-116
  GI50: > 100 µM
HCT-116; [6]
  CC50: > 100 µM
HCT-116; read-out: Log TGI (converted)
  TGI: > 100 µM
SK-MEL-28
  GI50: > 100 µM
SK-MEL-28; [6]
  CC50: > 100 µM
SK-MEL-28; read-out: Log TGI (converted)
  TGI: > 100 µM
[4]
  IC50: 2.7 µM
RXF 393
  GI50: > 100 µM
  LC50: > 100 µM
RXF 393; read-out: Log TGI (converted)
  TGI: > 100 µM
NCI-H322M
  GI50: > 100 µM
NCI-H322M; [6]
  CC50: > 100 µM
NCI-H322M; read-out: Log TGI (converted)
  TGI: > 100 µM
SK-MEL-2
  GI50: > 100 µM
  LC50: > 100 µM
SK-MEL-2; read-out: Log TGI (converted)
  TGI: > 100 µM
EKVX
  GI50: > 100 µM
EKVX; [6]
  CC50: > 100 µM
EKVX; read-out: Log TGI (converted)
  TGI: > 100 µM
[5]
  IC50: 10 µM
